# Measured values collected from several papers.
# Each line is one published result; the experiments were not run side by side.
SMILES,test system,conditions,quantity,value
COc1ccc([C@@H]2CN(C(=O)[C@@H](O)CO)C[C@@]2(C)[C@@H](C)O)cc1OC1CN(c2ccc(C)cn2)C1,"human, plasma","oral, 30 mg, single dose, healthy volunteers",AUC(0-inf),6330 ng·h/mL
CC(C)(O)c1ccccc1-c1ccc2[nH]c(/C=C/c3ccc(C(F)(F)F)cc3)nc2c1,"male human, plasma","oral, 15 mg, single dose, fasted",AUC(0-t),1010 ng·h/mL
CC(C)n1cc(C#N)c2cc(-n3cc(C(=O)O)cn3)ccc21,"male human, plasma","oral, 600 mg, single dose, fasted, healthy volunteers",AUC(0-inf),99800 ng·h/mL
COc1cc(C(=O)NC2CCN(C)CC2)c(F)cc1Nc1ncc(C(F)(F)F)c(Oc2cccc3c2C(=O)N(C)C3)n1,"human, plasma","oral, 10 mg, multiple doses, once daily, steady state, patients",AUC,0.816 µM·h
CC(C)(C)c1ccc(O)c(CN(Cc2cc(C(C)(C)C)ccc2O)C2CCC(NC(N)=O)CC2)c1 (centres unmarked),"male C57BL/6 mouse, brain","intraperitoneal, 10 mg/kg, single dose",tissue/plasma ratio,0.79
CC(C)(NC(=O)O[C@@H]1CN2CCC1CC2)c1csc(-c2ccc(F)cc2)n1,"female CD-1 mouse, brain","intraperitoneal, 10 mg/kg, single dose",tissue/plasma ratio,0.86
Cn1c(=O)oc2ccc(-c3ccc(C[C@@H](C#N)NC(=O)[C@@H]4CNCCCO4)cc3)cc21,"male human, plasma","oral, 50 mg, single dose, healthy volunteers",AUC,17.6 µM·h
CN(C(=O)n1cnc(-c2ccc[n+]([O-])c2)c1)C1CCCCC1,"male cynomolgus monkey, plasma","oral, 0.3 mg/kg",Tmax,2 h
Cn1cc(-c2ccc(S(=O)(=O)[C@@H]3C[C@@H](C(=O)NC4(C#N)CC4)N(C(=O)C4(C(F)(F)F)CC4)C3)c(C(F)(F)F)c2)cn1,"human, plasma","oral, 600 mg, single dose, fasted, healthy volunteers",AUC(0-inf),28700 ng·h/mL
CC(C)Oc1cccc(-c2cnc(N3CCC(C(N)=O)CC3)s2)c1,"male Swiss mouse, brain","oral, 30 mg/kg, single dose",tissue/plasma ratio,0.29
CCc1nc2c(C)cc(N3CCN(CC(=O)N4CC(O)C4)CC3)cn2c1N(C)c1nc(-c2ccc(F)cc2)c(C#N)s1,"human, plasma","oral, 1000 mg, single dose, fed, healthy volunteers",AUC(0-inf),66000 ng·h/mL
